From ChEMBL document CHEMBL1121974, “Structure-activity relationships of some technetium-99m labeled [(thioethyl)amino] carboxylates” (J Med Chem, 1982)

Tests used:
[1] = Acidity constant pK3 was measured; assay type: ADME; conditions: read-out: pK3
In short: (§1)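 Acid-base titration of the free ligands over a pH range, followed by the chemical shifts of nonlabile protons. Macroscopic constants were assigned to the COOH, SH and NH⁺ dissociation steps; microscopic constants were not obtained.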

Mus musculus [2] = test: Percent injected radioactivity was determined in blood after intravenous administration into the tail vein of male swiss albino mice after 60 min; assay type: ADME, organism-based; conditions: in vivo, 1 h
In short: (§2)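 Mice weighing 20–25 g received 0.2 mL (2 μCi) and were held in metabolic cages. At 60 min they were killed with ether, with the penis ligated. Organs were γ-counted, tail counts were subtracted from the dose, and values are the mean of five ±SD.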

Mus musculus [3] = test: Percent injected radioactivity was determined in muscle after intravenous administration into the tail vein of male swiss albino mice after 60 min; assay type: ADME, organism-based, Muscle tissue; parameters: concentration or dose not given beside the values; conditions: in vivo, 1 h; in short: as §2
[4] = Acidity constant pK2 was measured; assay type: ADME; conditions: read-out: pK2; in short: as §1
Mus musculus [5] = test: Percent injected radioactivity was determined in kidney after intravenous administration into the tail vein of male swiss albino mice after 60 min; assay type: ADME, organism-based; conditions: in vivo, 1 h; in short: as §2
Mus musculus [6] = test: Percent injected radioactivity was determined in liver and gallbladder after intravenous administration into the tail vein of male swiss albino mice after 60 min; assay type: ADME, organism-based; parameters: concentration or dose not given beside the values; conditions: in vivo, 1 h; in short: as §2
Mus musculus [7] = test: Percent injected radioactivity was determined in urine after intravenous administration into the tail vein of male swiss albino mice after 60 min; assay type: ADME, organism-based; parameters: concentration or dose not given beside the values; conditions: in vivo, 1 h; in short: as §2
[8] = Acidity constant pK1 was measured; assay type: ADME; conditions: read-out: pK1; in short: as §1
Mus musculus [9] = test: Percent injected radioactivity was determined in intestine after intravenous administration into the tail vein of male swiss albino mice, after 60 min; assay type: ADME, organism-based; conditions: in vivo, 1 h; in short: as §2
[10] = Acidity constant pK3' was measured; assay type: ADME; conditions: read-out: pK3'; in short: as §1

Structure (SMILES)	pKa [1]	Radioactivity (Mus musculus [2]) [%]	Radioactivity (Mus musculus [3]) [%]	pKa [4]	Radioactivity (Mus musculus [5]) [%]	Radioactivity (Mus musculus [6]) [%]	Radioactivity (Mus musculus [7]) [%]	pKa [8]	Radioactivity (Mus musculus [9]) [%]	pKa [10]
Cl.O=C(O)CNCCS	11.6	4.176	6.988	8.5	5.318	5.448	36.323	2.6	16.702	
CCCCSCCN(CC(=O)O)CC(=O)O		2.8	4.013		2.767	12.7	15.967		52.4	
O=C(O)CN(CCSSCCN(CC(=O)O)CC(=O)O)CC(=O)O	9.2	4.64	7.97		4.24	3.085	50.09	2.3	8.9	
O=C(O)CN(CCSc1ccc2ccccc2c1)CC(=O)O		4.41	5.254		1.842	22.748	9.74		51.3	
O=C(O)CN(CCS)CC(=O)O	10.6	3.598	7.553	7.7	5.677	1.92	52.11	1.9	4.743	
O=C(O)CN(CCSCc1ccccc1)CC(=O)O	9.1	2.627	3.32		2.083	8.429	11.371	2.1	58.02	
O=C(O)C(S)C(S)C(=O)O (stereo not drawn)		18.873	24.17		21.823	12.617	30.04		5.693	
CCSCCN(CC(=O)O)CC(=O)O		4.55	3.56		3.567	8.568	34.1		25.533	
O=C(O)CN(CCS)CCN(CCS)CC(=O)O	11.6	3.46	3.472	9	5.62	4.3	39.5	1.1	16.924	4.6
